Experimental findings from PubChem BioAssay AID623987 (Broad Institute, 2012) are described below.

The structures appear in SMILES notation. The source made the active and inactive calls.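 How the source made its calls: active means compounds lowering cell ATP light, with fitted IC50 at most twice the top tested dose; inconclusive means flat curve losing 30 to 70% signal, or poor fit; inactive means the rest.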 Some results are limits rather than exact numbers.

Test system in the first experiment: not listed separately
Nature of the experiment: mammalian cell viability loss in HeLa – CellTiter-Glo luminescence, dry powder, set 3, cytotoxicity control for pyoverdine/PvdQ inhibitor project, dose response (AID 623987). To be noted: HeLa viability, CellTiter-Glo ATP luminescence; at 120 µM (top of the series). In outline: (§1)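 Doses: 3-fold compound dilution series from 10 mM stock top. Material: HeLa cells. Technique: CellTiter-Glo luminescence measuring cellular ATP. Times: cells grown 24 h at 37 °C before dosing, 48 h compound exposure.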
(In ATP-based viability assays light output follows the ATP content of the culture.)
For the molecule `CCCCC(C#N)c1ccc(F)cc1` (stereo not given), the activity change, negative = toxicity was -1.79% (inactive).
On to `N#CC(c1ccc(Cl)cc1)N1CCCC1` (stereo not given), for which the activity change, negative = toxicity is 24% (inactive).
For `CCCCC(c1ccc(Cl)cc1)c1nn[nH]n1` (stereo not given), the activity change, negative = toxicity was 9.15% (inactive).
Still for that read-out and setting: then `N#Cc1cccc(C(C#N)c2ccc(F)cc2)n1` (stereo not given), with -2.4% (inactive).
Consider `Clc1ccc(C(c2cccc(Cl)n2)c2nn[nH]n2)cc1` (stereo not given), for which the activity change, negative = toxicity is 1.4% (inactive).
Turning to `CCCCC(C#N)c1ccc(F)cn1` (stereo not given), the activity change, negative = toxicity is 1.98% (inactive).
`N#CC(c1ccc(Cl)cc1)c1cccc(C(F)(F)F)n1` (stereo not given): the activity change, negative = toxicity was 4.48% (inactive).
Still for that read-out and setting: then `CCCCC(C#N)c1ccc(Cl)cc1` (stereo not given), with 7.6% (inactive); and `COCCC(C#N)c1ccc(F)cc1` (stereo not given), with 4.64% (inactive).
Still for that read-out and setting: then `COCCOCCC(C#N)c1ccc(F)cc1` (stereo not given), with 5.01% (inactive).
On the same count and under the same terms, under `N#CC(c1ccc(Cl)cc1)c1ccccn1` (stereo not given) stands 0.002% (inactive); under `CN(C)CCCC(C#N)c1ccc(Cl)cc1` (stereo not given), 6.74% (inactive).
As for `COCCNC(C#N)c1ccc(Cl)cc1` (stereo not given), the activity change, negative = toxicity was -1.45% (inactive).
On the same count and under the same terms, under `CCCCC(C#N)c1ccc(Cl)cn1` (stereo not given) stands 13.2% (inactive); under `N#CC(c1ccc(F)cc1)c1cccc(C(F)(F)F)n1` (stereo not given), 5.55% (inactive).
As for `N#CC(c1ccc(Cl)cc1)c1cccc(Cl)n1` (stereo not given), the activity change, negative = toxicity was 3.78% (inactive).

A further experiment has as its system HeLa viability, CellTiter-Glo ATP luminescence. Described as above.
Conditions: not given
In outline:
as §1
One may read the IC50 as the point on the concentration scale where inhibition reaches its midpoint. On to `COCCC(C#N)c1ccc(Cl)cc1` (stereo not given), for which the IC50 was 94.2 µM.
`N#CC(c1cccc(C(F)(F)F)n1)c1ccc(Cl)cc1F` (stereo not given): the IC50 is > 240 µM (inactive).
The same measure, in the same setting: under `N#CC1c2ccc(Cl)cc2CCc2cccnc21` (stereo not given) stands > 240 µM (inactive); under `N#CC(c1ccc(C(F)(F)F)c(Cl)n1)c1ccccc1OC(F)(F)F` (stereo not given), > 240 µM (inactive); under `COCCOCCC(C#N)c1ccc(Cl)cc1` (stereo not given), > 240 µM (inactive).
The same measure, in the same setting: under `CN(C)CCCC(C#N)c1ccc(F)cc1` (stereo not given) stands > 240 µM (inactive); under `N#CC(c1ccc(F)cc1)c1cccc(Cl)n1` (stereo not given), > 240 µM (inactive); under `N#CC(c1ccc(Cl)cc1)c1ncccc1Cl` (stereo not given), > 240 µM (inactive).
For `CCCCC(C#N)c1ccccn1` (stereo not given), the IC50 is > 240 µM (inactive).
